Experimental data from ChEMBL document CHEMBL1926614, “Substituted thiazoles V. synthesis and antitumor activity of novel thiazolo[2,3-b]quinazoline and pyrido[4,3-d]thiazolo[3,2-a]pyrimidine analogues” (2012).

How the values were obtained:
Type in all cases: functional
UACC-257 = assay: Growth inhibition of human UACC257 cells at 10 uM after 48 hrs by coulter counting; conditions: UACC-257, 48 h, read-out: GI
Procedure, shortened: (§1)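 Single-dose screen in the NCI 60 human tumor cell line panel (nine subpanels). Compounds dissolved in DMSO and diluted in phosphate buffered saline, keeping final DMSO below 1%. Added in duplicate wells to cells at 6 × 10⁴ cells/ml. Controls held PBS and DMSO at matching dilutions. Incubated at 37 °C, humidified, 5% CO₂. Reported as percent growth of treated cells.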

HCT-116 = assay: Growth inhibition of human HCT116 cells at 10 uM after 48 hrs by coulter counting; conditions: HCT-116, 48 h, read-out: GI
Procedure, shortened: (§2)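 Single-dose primary screen across the full NCI 60-cell-line panel. Stocks were made in DMSO and diluted in PBS to a final DMSO below 1%. Cultures at 6 × 10⁴ cells/ml were run in duplicate wells alongside PBS/DMSO vehicle controls at 37 °C in humidified 5% CO₂. Data were expressed as percent growth of treated cells.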

LOX IMVI = assay: Growth inhibition of human LOXIMVI cells at 10 uM after 48 hrs by coulter counting; conditions: read-out: GI; procedure, shortened: as §2
NCI-H226 = assay: Growth inhibition of human NCI-H226 cells at 10 uM after 48 hrs by coulter counting; conditions: NCI-H226, 48 h, read-out: GI; procedure, shortened: as §2
SNB-75 = assay: Growth inhibition of human SNB75 cells at 10 uM after 48 hrs by coulter counting; conditions: SNB-75, 48 h, read-out: GI; procedure, shortened: as §2
A498 = assay: Growth inhibition of human A498 cells at 10 uM after 48 hrs by coulter counting; conditions: A498, 48 h, read-out: GI; procedure, shortened: as §2
UACC-62 = assay: Growth inhibition of human UACC62 cells at 10 uM after 48 hrs by coulter counting; conditions: UACC-62, 48 h, read-out: GI; procedure, shortened: as §1
MCF7 = assay: Growth inhibition of human MCF7 cells at 10 uM after 48 hrs by coulter counting; conditions: MCF7, 48 h, read-out: GI; procedure, shortened: as §2
HOP-62 = assay: Growth inhibition of human HOP62 cells at 10 uM after 48 hrs by coulter counting; conditions: HOP-62, 48 h, read-out: GI; procedure, shortened: as §2
MDA-MB-435 = assay: Growth inhibition of human MDA-MB-435 cells at 10 uM after 48 hrs by coulter counting; conditions: MDA-MB-435, 48 h, read-out: GI; procedure, shortened: as §2
HL-60(TB) = assay: Growth inhibition of human HL-60(TB) cells at 10 uM after 48 hrs by coulter counting; conditions: HL-60, 48 h, read-out: GI
Procedure, shortened: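 Test compound was dissolved in DMSO and diluted in phosphate-buffered saline to a final DMSO level below 1%. Dilutions were plated in duplicate with cell culture at 6 × 10⁴ cells/ml. Vehicle controls held PBS and DMSO at matching dilutions. Incubation was at 37 °C, humidified, under 5% CO₂. Data were reported as percent growth of treated cells.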

MOLT-4 = assay: Growth inhibition of human MOLT4 cells at 10 uM after 48 hrs by coulter counting; conditions: MOLT-4, 48 h, read-out: GI; procedure, shortened: as §2
RPMI-8226 = assay: Growth inhibition of human RPMI8226 cells at 10 uM after 48 hrs by coulter counting; conditions: RPMI-8226, 48 h, read-out: GI; procedure, shortened: as §2
U-251 = assay: Growth inhibition of human U251 cells at 10 uM after 48 hrs by coulter counting; conditions: U-251, 48 h, read-out: GI; procedure, shortened: as §1
[1] = Growth inhibition of human NCI-322M cells at 10 uM after 48 hrs by coulter counting; conditions: read-out: GI; procedure, shortened: as §2
CCRF-CEM = assay: Growth inhibition of human CCRF-CEM cells at 10 uM after 48 hrs by coulter counting; conditions: read-out: GI; procedure, shortened: as §2
SK-MEL-2 = assay: Growth inhibition of human SK-MEL-2 cells at 10 uM after 48 hrs by coulter counting; conditions: SK-MEL-2, 48 h, read-out: GI; procedure, shortened: as §2
IGROV-1 = assay: Growth inhibition of human IGROV1 cells at 10 uM after 48 hrs by coulter counting; conditions: IGROV-1, 48 h, read-out: GI; procedure, shortened: as §2
HCC 2998 = assay: Growth inhibition of human HCC2998 cells at 10 uM after 48 hrs by coulter counting; conditions: HCC 2998, 48 h, read-out: GI; procedure, shortened: as §2
OVCAR-4 = assay: Growth inhibition of human OVCAR4 cells at 10 uM after 48 hrs by coulter counting; conditions: OVCAR-4, 48 h, read-out: GI; procedure, shortened: as §2
CAKI-1 = assay: Growth inhibition of human Caki1 cells at 10 uM after 48 hrs by coulter counting; conditions: CAKI-1, 48 h, read-out: GI; procedure, shortened: as §2
BT-549 = assay: Growth inhibition of human BT549 cells at 10 uM after 48 hrs by coulter counting; conditions: BT-549, 48 h, read-out: GI; procedure, shortened: as §2
KM12 = assay: Growth inhibition of human KM12 cells at 10 uM after 48 hrs by coulter counting; conditions: KM12, 48 h, read-out: GI; procedure, shortened: as §2
UO-31 = assay: Growth inhibition of human UO31 cells at 10 uM after 48 hrs by coulter counting; conditions: UO-31, 48 h, read-out: GI; procedure, shortened: as §1
A549 = assay: Growth inhibition of human A549 cells at 10 uM after 48 hrs by coulter counting; conditions: A549, 48 h, read-out: GI; procedure, shortened: as §2
SF-295 = assay: Growth inhibition of human SF295 cells at 10 uM after 48 hrs by coulter counting; conditions: SF-295, 48 h, read-out: GI; procedure, shortened: as §2
HT-29 = assay: Growth inhibition of human HT-29 cells at 10 uM after 48 hrs by coulter counting; conditions: HT-29, 48 h, read-out: GI; procedure, shortened: as §2
NCI-H522 = assay: Growth inhibition of human NCI-H522 cells at 10 uM after 48 hrs by coulter counting; conditions: NCI-H522, 48 h, read-out: GI; procedure, shortened: as §2
EKVX = assay: Growth inhibition of human EKVX cells at 10 uM after 48 hrs by coulter counting; conditions: read-out: GI; procedure, shortened: as §2
T47D = assay: Growth inhibition of human T47D cells at 10 uM after 48 hrs by coulter counting; conditions: read-out: GI; procedure, shortened: as §1
ACHN = assay: Growth inhibition of human ACHN cells at 10 uM after 48 hrs by coulter counting; conditions: read-out: GI; procedure, shortened: as §2
SK-MEL-5 = assay: Growth inhibition of human SK-MEL-5 cells at 10 uM after 48 hrs by coulter counting; conditions: SK-MEL-5, 48 h, read-out: GI; procedure, shortened: as §2
SF-539 = assay: Growth inhibition of human SF539 cells at 10 uM after 48 hrs by coulter counting; conditions: SF-539, 48 h, read-out: GI; procedure, shortened: as §2
SK-MEL-28 = assay: Growth inhibition of human SK-MEL-28 cells at 10 uM after 48 hrs by coulter counting; conditions: SK-MEL-28, 48 h, read-out: GI; procedure, shortened: as §2
NCI-H23 = assay: Growth inhibition of human NCI-H23 cells at 10 uM after 48 hrs by coulter counting; conditions: NCI-H23, 48 h, read-out: GI; procedure, shortened: as §2
SNB-19 = assay: Growth inhibition of human SNB19 cells at 10 uM after 48 hrs by coulter counting; conditions: SNB-19, 48 h, read-out: GI; procedure, shortened: as §2
M14 = assay: Growth inhibition of human M14 cells at 10 uM after 48 hrs by coulter counting; conditions: M14, 48 h, read-out: GI; procedure, shortened: as §2
SF-268 = assay: Growth inhibition of human SF268 cells at 10 uM after 48 hrs by coulter counting; conditions: SF-268, 48 h, read-out: GI; procedure, shortened: as §2
NCI/ADR-RES = assay: Growth inhibition of human NCI/ADR-RES cells at 10 uM after 48 hrs by coulter counting; conditions: read-out: GI; procedure, shortened: as §2
K562 = assay: Growth inhibition of human K562 cells at 10 uM after 48 hrs by coulter counting; conditions: K562, 48 h, read-out: GI; procedure, shortened: as §2
NCI-H460 = assay: Growth inhibition of human NCI-H460 cells at 10 uM after 48 hrs by coulter counting; conditions: NCI-H460, 48 h, read-out: GI; procedure, shortened: as §2
DU-145 = assay: Growth inhibition of human DU145 cells at 10 uM after 48 hrs by coulter counting; conditions: DU-145, 48 h, read-out: GI; procedure, shortened: as §2

CC1=CSC2=NC3=C(CCC/C3=C\c3ccccc3)C(c3ccccc3)N12 (configuration not stated)
inhibition of growth at 10 µM (UACC-257): > 10% | inhibition of growth at 10 µM (HCT-116): > 10% | inhibition of growth at 10 µM (LOX IMVI): > 10% | inhibition of growth at 10 µM (NCI-H226): 11.2% | inhibition of growth at 10 µM (SNB-75): 13.3% | inhibition of growth at 10 µM (A498): > 10% | inhibition of growth at 10 µM (UACC-62): > 10% | inhibition of growth at 10 µM (MCF7): > 10% | inhibition of growth at 10 µM (HOP-62): > 10% | inhibition of growth at 10 µM (MDA-MB-435): > 10% | inhibition of growth at 10 µM (HL-60(TB)): > 10% | inhibition of growth at 10 µM (MOLT-4): > 10% | inhibition of growth at 10 µM (RPMI-8226): > 10% | inhibition of growth at 10 µM (U-251): > 10% | inhibition of growth at 10 µM [1]: > 10% | inhibition of growth at 10 µM (CCRF-CEM): > 10% | inhibition of growth at 10 µM (SK-MEL-2): > 10% | inhibition of growth at 10 µM (IGROV-1): > 10% | inhibition of growth at 10 µM (HCC 2998): > 10% | inhibition of growth at 10 µM (OVCAR-4): > 10% | inhibition of growth at 10 µM (CAKI-1): 11.4% | inhibition of growth at 10 µM (BT-549): > 10% | inhibition of growth at 10 µM (KM12): > 10% | inhibition of growth at 10 µM (UO-31): 28.8% | inhibition of growth at 10 µM (A549): > 10% | inhibition of growth at 10 µM (SF-295): > 10% | inhibition of growth at 10 µM (HT-29): > 10% | inhibition of growth at 10 µM (NCI-H522): > 10% | inhibition of growth at 10 µM (EKVX): > 10% | inhibition of growth at 10 µM (T47D): > 10% | inhibition of growth at 10 µM (ACHN): > 10% | inhibition of growth at 10 µM (SK-MEL-5): > 10% | inhibition of growth at 10 µM (SF-539): > 10% | inhibition of growth at 10 µM (SK-MEL-28): > 10% | inhibition of growth at 10 µM (NCI-H23): > 10% | inhibition of growth at 10 µM (SNB-19): > 10% | inhibition of growth at 10 µM (M14): > 10% | inhibition of growth at 10 µM (SF-268): > 10% | inhibition of growth at 10 µM (NCI/ADR-RES): > 10% | inhibition of growth at 10 µM (K562): 13.8% | inhibition of growth at 10 µM (NCI-H460): > 10% | inhibition of growth at 10 µM (DU-145): > 10%
